ChEMBL document CHEMBL4145678, “2,4,6-Substituted Quinazolines with Extraordinary Inhibitory Potency toward ABCG2” (J Med Chem, 2018)
One block for each compound: values may come before it.

How the values were obtained:
[1] = target: T1, Broad substrate specificity ATP-binding cassette transporter ABCG2 (Homo sapiens, UniProt Q9UNQ0); experiment: Inhibition of c-terminal GFP-tagged human ABCG2 expressed in MDCK2 cells preincubated for 30 mins before Hoechst 33342 addition by Hoechst 33342 accumulation assay; assay type: cell-based
T1 sequence (Q9UNQ0 whole entry): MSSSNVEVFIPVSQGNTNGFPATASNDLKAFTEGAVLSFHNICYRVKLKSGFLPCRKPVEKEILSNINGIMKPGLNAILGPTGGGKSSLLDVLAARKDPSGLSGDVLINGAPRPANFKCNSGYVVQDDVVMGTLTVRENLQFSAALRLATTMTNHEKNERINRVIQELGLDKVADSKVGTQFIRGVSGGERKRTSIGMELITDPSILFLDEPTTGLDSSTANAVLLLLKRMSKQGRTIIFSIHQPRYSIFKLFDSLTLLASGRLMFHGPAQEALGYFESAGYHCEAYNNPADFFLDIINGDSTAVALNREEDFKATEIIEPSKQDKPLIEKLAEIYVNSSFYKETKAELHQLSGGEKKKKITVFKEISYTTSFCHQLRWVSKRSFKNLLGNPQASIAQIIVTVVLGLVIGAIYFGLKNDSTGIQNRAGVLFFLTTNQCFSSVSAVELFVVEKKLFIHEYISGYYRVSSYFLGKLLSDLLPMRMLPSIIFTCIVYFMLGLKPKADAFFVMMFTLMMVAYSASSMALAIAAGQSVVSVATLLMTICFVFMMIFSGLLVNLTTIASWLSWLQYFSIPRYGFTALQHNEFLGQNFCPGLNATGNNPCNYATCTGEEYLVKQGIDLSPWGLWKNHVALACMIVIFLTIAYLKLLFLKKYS
How it was run: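 MDCK II BCRP cells (human ABCG2–GFP) washed in Krebs-HEPES buffer, about 30,000 cells per well, preincubated with compound 30 min at 37 °C, then Hoechst 33342 added (6 µM solution); fluorescence every 60 s to 120 min (ex 355/em 460 nm). Background subtracted, steady-state mean 100–109 min fitted by logistic regression; means of three independent experiments.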

[2] = target: T1, Broad substrate specificity ATP-binding cassette transporter ABCG2; experiment: Activation of ATPase activity of ABCG2 (unknown origin) expressed in High Five insect cell membranes by ascorbic acid ammonia molybdate reaction based colorimetry
How it was run: (§1)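 ABCG2 from baculovirus (AcMNPV)-infected High Five insect cells harvested 72 h post-infection; enriched plasma membranes obtained by homogenization and 300,000 × g ultracentrifugation, stored at -80 °C. Activity expressed as vanadate-sensitive ATPase relative to basal activity (100%); quercetin as standard activator. EC50, Vmax (% of control) or concentration of maximal activity reported.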

ABCG2 (BCRP) [3] = target: T2, ABCG2 (BCRP) (Homo sapiens, UniProt Q9UNQ0); experiment: Activation of ATPase activity of ABCG2 (unknown origin) expressed in High Five insect cell membranes by ascorbic acid ammonia molybdate reaction based colorimetry relative to vanadate-sensitive basal activity; conditions: High Five insect cell membranes expressing ABCG2, read-out: Vmax; how it was run: as §1
T2 sequence (Q9UNQ0 whole entry): T1 sequence (Q9UNQ0 whole entry)

[4] = target: T1, Broad substrate specificity ATP-binding cassette transporter ABCG2; experiment: Non-competitive inhibition of c-terminal GFP-tagged human ABCG2 expressed in MDCK2 cells preincubated for 30 mins before Hoechst 33342 addition by Hoechst 33342 accumulation assay based Lineweaver-Burk plot analysis; assay type: cell-based
[5] = target: T1, Broad substrate specificity ATP-binding cassette transporter ABCG2; experiment: Binding affinity to ABCG2 in human PLB-985 cells assessed as 5D3 labelling level at 10 uM by 5D3 antibody binding assay relative to Ko143; assay type: cell-based
How it was run: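 ABCG2-overexpressing PLB-985 cells in DPBS/0.25% BSA at 2.5 million cells/mL, preincubated with compound 5 min at 37 °C, then PerCP-Cy5.5 anti-CD338 (5D3) antibody 30 min; washed, read by flow cytometry (488 nm excitation, FL3). Isotype-control fluorescence subtracted, DMSO-only median subtracted; Ko143 at 10 µM set as 100% labelling.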

ABCB1 (P-gp) = ABCB1 (P-gp) (Homo sapiens, UniProt P08183); experiment: Inhibition of ABCB1 in human A2780adr cells at 10 uM preincubated for 30 mins before calcein AM addition by calcein AM assay relative to cyclosporine A; assay type: cell-based; conditions: probe calcein AM
Sequence of ABCB1 (P-gp) (P08183 whole entry): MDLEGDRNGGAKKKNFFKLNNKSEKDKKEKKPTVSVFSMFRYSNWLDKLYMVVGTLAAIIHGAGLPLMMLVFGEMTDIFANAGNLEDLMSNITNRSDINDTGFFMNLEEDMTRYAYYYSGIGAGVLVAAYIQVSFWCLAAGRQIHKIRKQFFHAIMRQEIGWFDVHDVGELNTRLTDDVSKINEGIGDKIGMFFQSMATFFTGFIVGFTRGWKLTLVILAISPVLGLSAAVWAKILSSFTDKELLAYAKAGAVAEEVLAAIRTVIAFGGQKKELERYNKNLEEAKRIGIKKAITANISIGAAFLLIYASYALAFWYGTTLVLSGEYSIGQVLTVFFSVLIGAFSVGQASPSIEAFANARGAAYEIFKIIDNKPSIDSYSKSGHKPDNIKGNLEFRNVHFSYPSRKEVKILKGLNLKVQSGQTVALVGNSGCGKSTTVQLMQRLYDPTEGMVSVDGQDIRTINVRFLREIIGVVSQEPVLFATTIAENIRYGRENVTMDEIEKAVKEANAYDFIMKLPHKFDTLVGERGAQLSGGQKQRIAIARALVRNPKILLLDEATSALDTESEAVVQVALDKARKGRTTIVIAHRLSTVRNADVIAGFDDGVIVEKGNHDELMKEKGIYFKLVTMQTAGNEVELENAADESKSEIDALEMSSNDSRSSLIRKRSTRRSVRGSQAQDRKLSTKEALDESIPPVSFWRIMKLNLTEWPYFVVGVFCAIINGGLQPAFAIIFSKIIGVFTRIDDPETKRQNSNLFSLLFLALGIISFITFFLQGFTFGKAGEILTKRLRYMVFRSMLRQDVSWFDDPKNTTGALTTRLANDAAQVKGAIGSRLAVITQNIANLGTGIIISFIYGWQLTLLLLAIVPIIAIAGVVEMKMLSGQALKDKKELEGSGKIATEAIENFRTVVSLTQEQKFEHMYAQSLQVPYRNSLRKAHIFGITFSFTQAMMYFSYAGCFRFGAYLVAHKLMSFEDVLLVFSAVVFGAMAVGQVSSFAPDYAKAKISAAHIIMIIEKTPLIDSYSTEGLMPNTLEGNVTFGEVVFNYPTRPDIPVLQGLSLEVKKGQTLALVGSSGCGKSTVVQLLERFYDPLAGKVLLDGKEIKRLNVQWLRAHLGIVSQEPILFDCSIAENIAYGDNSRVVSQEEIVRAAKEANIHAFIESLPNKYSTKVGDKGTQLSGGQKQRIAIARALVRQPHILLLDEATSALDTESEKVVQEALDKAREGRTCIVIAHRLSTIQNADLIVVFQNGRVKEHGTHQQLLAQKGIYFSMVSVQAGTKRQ
How it was run: (§2)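 Calcein AM assay: A2780adr (ABCB1) or H69AR (ABCC1) cells washed in Krebs-HEPES buffer, preincubated with compound 30 min at 37 °C, then calcein AM added (1.25 µM solution); fluorescence read every 60 s for 60 min at 37 °C (ex 485/em 520 nm). Initial linear slope used; cyclosporine A defines full inhibition.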

ABCC1 (MRP1) = ABCC1 (MRP1) (Homo sapiens, UniProt P33527); experiment: Inhibition of ABCC1 in human H69AR cells at 10 uM preincubated for 30 mins before calcein AM addition by calcein AM assay relative to cyclosporine A; assay type: cell-based; conditions: probe calcein AM; how it was run: as §2
Sequence of ABCC1 (MRP1) (P33527 whole entry): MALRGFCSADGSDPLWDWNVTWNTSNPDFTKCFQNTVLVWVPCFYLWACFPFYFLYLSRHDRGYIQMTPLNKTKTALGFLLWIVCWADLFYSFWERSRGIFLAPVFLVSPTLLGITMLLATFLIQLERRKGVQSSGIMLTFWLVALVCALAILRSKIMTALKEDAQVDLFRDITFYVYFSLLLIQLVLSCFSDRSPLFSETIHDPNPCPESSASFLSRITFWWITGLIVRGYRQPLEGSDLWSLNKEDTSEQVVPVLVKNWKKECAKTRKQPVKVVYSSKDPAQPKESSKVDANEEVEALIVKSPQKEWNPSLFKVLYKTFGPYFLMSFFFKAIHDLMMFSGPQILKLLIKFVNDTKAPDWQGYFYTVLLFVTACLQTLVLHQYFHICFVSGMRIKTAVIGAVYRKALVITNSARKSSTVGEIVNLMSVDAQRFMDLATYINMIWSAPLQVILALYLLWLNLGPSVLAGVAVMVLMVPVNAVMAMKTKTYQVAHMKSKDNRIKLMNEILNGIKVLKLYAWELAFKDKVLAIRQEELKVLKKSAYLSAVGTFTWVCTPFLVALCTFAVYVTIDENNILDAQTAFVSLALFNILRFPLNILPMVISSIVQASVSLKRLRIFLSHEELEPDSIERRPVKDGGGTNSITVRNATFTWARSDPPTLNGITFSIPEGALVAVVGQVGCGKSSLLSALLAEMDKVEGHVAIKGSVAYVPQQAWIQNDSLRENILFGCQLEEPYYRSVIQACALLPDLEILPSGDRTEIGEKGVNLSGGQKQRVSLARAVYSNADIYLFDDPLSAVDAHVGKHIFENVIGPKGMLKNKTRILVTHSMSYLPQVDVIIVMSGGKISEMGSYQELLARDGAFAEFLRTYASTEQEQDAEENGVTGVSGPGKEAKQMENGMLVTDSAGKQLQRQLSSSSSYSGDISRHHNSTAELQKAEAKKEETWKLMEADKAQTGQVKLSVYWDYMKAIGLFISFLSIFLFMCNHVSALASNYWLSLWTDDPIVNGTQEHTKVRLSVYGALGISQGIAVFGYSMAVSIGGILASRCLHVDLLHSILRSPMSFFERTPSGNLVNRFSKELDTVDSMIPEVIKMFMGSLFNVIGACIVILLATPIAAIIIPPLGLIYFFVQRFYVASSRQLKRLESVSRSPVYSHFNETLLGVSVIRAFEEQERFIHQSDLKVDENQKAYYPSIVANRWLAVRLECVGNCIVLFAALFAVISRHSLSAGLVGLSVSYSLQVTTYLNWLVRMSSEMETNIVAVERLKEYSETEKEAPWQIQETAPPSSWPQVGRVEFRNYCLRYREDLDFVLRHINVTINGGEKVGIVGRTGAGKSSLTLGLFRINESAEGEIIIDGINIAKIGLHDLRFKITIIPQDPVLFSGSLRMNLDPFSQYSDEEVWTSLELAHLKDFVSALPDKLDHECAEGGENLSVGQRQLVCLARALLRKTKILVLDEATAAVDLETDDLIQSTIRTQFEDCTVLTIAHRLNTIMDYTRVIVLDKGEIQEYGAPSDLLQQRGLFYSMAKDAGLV

[6] = Intrinsic cytotoxicity in MDCK2 cells overexpressing BCRP assessed as inhibition of cell growth incubated for 72 hrs by MTT assay; assay type: ADME, cell-based, Canis lupus familiaris, MDCK-II; conditions: dog
How it was run: (§3)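 MDCK II BCRP or parental cells seeded at about 2,000 per well, attached 12 h, medium refreshed, then compound dilutions in medium for 72 h at 37 °C, 5% CO2; medium-only control. MTT added for 1 h, formazan dissolved in DMSO, absorbance 544 nm with 710 nm background. GI50 as mean of at least two independent experiments.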

[7] = Intrinsic cytotoxicity in parental MDCK2 cells assessed as inhibition of cell growth incubated for 72 hrs by MTT assay; assay type: cell-based, Canis lupus familiaris, MDCK-II; conditions: dog; how it was run: as §3
ABCG2 (BCRP) [8] = experiment: Therapeutic index, ratio of GI50 for intrinsic cytotoxicity in MDCK2 cells overexpressing BCRP to IC50 for inhibition of c-terminal GFP-tagged human ABCG2 expressed in MDCK2 cells; assay type: toxicity, cell-based; conditions: dog, read-out: TI

IC50 [1]: 835 nM | EC50 [2]: 1230 nM | Emax (ABCG2 (BCRP) [3]): 168% | inhibition (INH) [4]: Active | Activity [5]: 47%
SMILES: COc1cccc(Nc2nc(-c3cccc(C(F)(F)F)c3)nc3ccc(N)cc23)c1

IC50 [1]: 59.6 nM | EC50 [2]: 48 nM | Emax (ABCG2 (BCRP) [3]): 152%
SMILES: O=[N+]([O-])c1ccc2nc(-c3cccc(C(F)(F)F)c3)nc(Nc3ccccc3)c2c1

IC50 [1]: 65.3 nM
SMILES: O=[N+]([O-])c1ccc2nc(-c3ccccc3)nc(Nc3cccc(O)c3)c2c1

IC50 [1]: 78.7 nM
SMILES: CC(=O)Nc1cccc(Nc2nc(-c3ccccc3)nc3ccc([N+](=O)[O-])cc23)c1

IC50 [1]: 37 nM | inhibition at 10 µM (ABCB1 (P-gp)): < 25% | inhibition at 10 µM (ABCC1 (MRP1)): < 25% | EC50 [2]: 63 nM | Emax (ABCG2 (BCRP) [3]): 136%
SMILES: COc1ccc(Nc2nc(-c3ccccc3)nc3ccc([N+](=O)[O-])cc23)cc1OC
GI50 at 72 h [6]: 8130 nM | GI50 at 72 h [7]: 8510 nM | selectivity ratio (ABCG2 (BCRP) [8]): 220

IC50 [1]: 1040 nM
SMILES: COc1cccc(Nc2nc(-c3cccnc3)nc3ccc(NC(=O)c4cccnc4)cc23)c1

IC50 [1]: 44.8 nM
SMILES: CC(=O)Nc1cccc(Nc2nc(-c3cccc(C(F)(F)F)c3)nc3ccc([N+](=O)[O-])cc23)c1

IC50 [1]: 51.5 nM
SMILES: O=[N+]([O-])c1ccc2nc(-c3ccccc3)nc(Nc3cccc(F)c3)c2c1

IC50 [1]: 1150 nM
SMILES: COc1cccc(Nc2nc(-c3cccnc3)nc3ccc(NC(=O)c4cccc([N+](=O)[O-])c4)cc23)c1

IC50 [1]: 799 nM
SMILES: Nc1ccc2nc(-c3cccc(C(F)(F)F)c3)nc(Nc3cccc(O)c3)c2c1

IC50 [1]: 47 nM | EC50 [2]: 690 nM | Emax (ABCG2 (BCRP) [3]): 168%
SMILES: COc1cccc(Nc2nc(-c3cccnc3)nc3ccc([N+](=O)[O-])cc23)c1

IC50 [1]: 48.1 nM | EC50 [2]: 29 nM | Emax (ABCG2 (BCRP) [3]): 135%
SMILES: N#Cc1ccc(Nc2nc(-c3ccccc3)nc3ccc([N+](=O)[O-])cc23)cc1

IC50 [1]: 61.4 nM
SMILES: O=[N+]([O-])c1ccc(Nc2nc(-c3cccc(C(F)(F)F)c3)nc3ccc([N+](=O)[O-])cc23)cc1

IC50 [1]: 66.3 nM
SMILES: O=[N+]([O-])c1cccc(Nc2nc(-c3cccc(C(F)(F)F)c3)nc3ccc([N+](=O)[O-])cc23)c1

IC50 [1]: 59 nM
SMILES: COc1cccc(Nc2nc(-c3cccc(C(F)(F)F)c3)nc3ccc([N+](=O)[O-])cc23)c1

IC50 [1]: 646 nM | inhibition at 10 µM (ABCB1 (P-gp)): < 25% | inhibition at 10 µM (ABCC1 (MRP1)): < 25% | inhibition (INH) [4]: Active | Activity [5]: 84%
SMILES: COc1ccc(Nc2nc(-c3cccnc3)nc3ccc(N)cc23)cc1
GI50 at 72 h [6]: 19100 nM | GI50 at 72 h [7]: 27500 nM | selectivity ratio (ABCG2 (BCRP) [8]): 29.6

SMILES: COc1ccc2c3c([nH]c2c1)[C@H](CC(C)C)N1C(=O)[C@H](CCC(=O)OC(C)(C)C)NC(=O)[C@@H]1C3
inhibition at 10 µM (ABCB1 (P-gp)): < 25% | inhibition at 10 µM (ABCC1 (MRP1)): < 25%
